Reference: ChEMBL document CHEMBL1124772, “Synthesis and anticonvulsant activity of 1-phenylcyclohexylamine analogues” (J Med Chem, 1990)

Columns and labels:
[1] = test system: Mus musculus; assay: Evaluated for anticonvulsant activity (TD50) by motor toxicity assay in mouse by intraperitoneal administration.; format: functional; conditions: ip
Summary of the method: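 Male Swiss mice (25–30 g), ip in 0.9% NaCl carrier. Five to 10 doses, eight mice per dose; TD50 with 95% confidence limits by log-probit analysis. Compounds given as HCl salts, one as a methiodide.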

[2] = biological target: Glutamate NMDA receptor; assay: Evaluated in vitro binding affinity against PCP receptor using [3H]TCP as radioligand in rat brain membranes; format: cell membranes
[3] = species: Mus musculus; assay: TI value is the ratio between TD50 and ED50; format: functional
Summary of the method: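 Ratio TD50/MES ED50. Both values from ip dosing in male Swiss mice (25–30 g), 0.9% NaCl carrier. Five to 10 doses, eight mice per dose; each value by log-probit analysis.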

[4] = test system: Mus musculus; assay: Evaluated for anticonvulsant activity (ED50) by maximal electroshock (MES) seizure test in mouse by intraperitoneal administration.; format: functional
Summary of the method: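 Protection means no tonic-extensor component. Five to 10 doses, eight mice per dose; ED50 with 95% confidence limits by log-probit analysis. Compounds given as HCl salts, one as a methiodide.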

[5] = test system: Mus musculus; assay: Evaluated for anticonvulsant activity (TD50) by motor toxicity assay in mouse by intraperitoneal administration; range is 40.6-54.8; format: functional; conditions: ip

CN(C)C1(c2ccccc2)CCCCC1.Cl
TD50 [1]: 11.3 mg/kg | Ki [2]: 0.722 µM | TI [3]: 2.32 | MES ED50 [4]: 4.86 mg/kg

C[C@@H]1CCCC[C@]1(N)c1ccccc1.Cl (racemic)
TD50 [1]: 34.6 mg/kg | Ki [2]: 1.6 µM | TI [3]: 2.05 | MES ED50 [4]: 16.87 mg/kg

Cl.NC1(c2ccc(F)cc2)CCCCC1
TD50 [1]: 23.4 mg/kg | Ki [2]: 0.923 µM | TI [3]: 0.9 | MES ED50 [4]: 26.18 mg/kg

Cl.NC1(c2cccc(C(F)(F)F)c2)CCCCC1
TD50 [1]: 16 mg/kg | Ki [2]: 8.4 µM | TI [3]: 0.66 | MES ED50 [4]: 24.31 mg/kg

CCCCC1(N)CCCCC1.Cl
TD50 [5]: 40.6 mg/kg | MES ED50 [4]: >40.6 mg/kg

COc1ccc(C2(N)CCCCC2)cc1.Cl
TD50 [1]: 77.9 mg/kg | Ki [2]: 121 µM | TI [3]: 2.39 | MES ED50 [4]: 32.67 mg/kg

CCC(N)(CC)c1ccccc1.Cl
TD50 [1]: 42.1 mg/kg | Ki [2]: 6 µM | TI [3]: 1.35 | MES ED50 [4]: 31.23 mg/kg

COc1ccccc1C1(N)CCCCC1.Cl
TD50 [1]: 31.6 mg/kg | Ki [2]: 0.85 µM | TI [3]: 2.84 | MES ED50 [4]: 11.11 mg/kg

CSc1ccccc1C1(N)CCCCC1.Cl
TD50 [1]: 29.3 mg/kg | Ki [2]: 0.82 µM | TI [3]: 1.12 | MES ED50 [4]: 26.18 mg/kg

Cl.NC1(c2cccs2)CCCCC1
TD50 [1]: 4.99 mg/kg | Ki [2]: 0.145 µM | TI [3]: 0.47 | MES ED50 [4]: 10.5 mg/kg

Cl.NC1(c2cccc(O)c2)CCCCC1
TD50 [1]: 42.7 mg/kg | Ki [2]: 0.222 µM | TI [3]: 1.21 | MES ED50 [4]: 35.25 mg/kg

Cl.NC1(c2ccc(-c3ccccc3)cc2)CCCCC1
TD50 [1]: 26.7 mg/kg | Ki [2]: 86 µM | TI [3]: 1.42 | MES ED50 [4]: 18.81 mg/kg

Cl.NC1(c2ccc3ccccc3c2)CCCCC1
TD50 [1]: 30.9 mg/kg | Ki [2]: 34 µM | TI [3]: 1.82 | MES ED50 [4]: 16.91 mg/kg

C[C@H]1CC[C@](N)(c2ccccc2)CC1.Cl
TD50 [1]: 46.6 mg/kg | Ki [2]: 1.1 µM | TI [3]: 3.44 | MES ED50 [4]: 13.53 mg/kg

Cl.NC1(c2cccc(F)c2)CCCCC1
TD50 [1]: 20.2 mg/kg | Ki [2]: 0.675 µM | TI [3]: 2.15 | MES ED50 [4]: 9.36 mg/kg

C[C@H]1CCCC[C@]1(N)c1ccccc1.Cl (racemic)
TD50 [1]: 5.92 mg/kg | Ki [2]: 2 µM | TI [3]: 0.74 | MES ED50 [4]: 8.01 mg/kg

CSc1ccc(C2(N)CCCCC2)cc1.Cl
TD50 [1]: 77.1 mg/kg | Ki [2]: 43 µM | TI [3]: 1.89 | MES ED50 [4]: 40.8 mg/kg

CSc1cccc(C2(N)CCCCC2)c1.Cl
TD50 [1]: 63.7 mg/kg | Ki [2]: 2.42 µM | TI [3]: 1.94 | MES ED50 [4]: 32.88 mg/kg

Cl.NC1(c2ccccc2C(F)(F)F)CCCCC1
TD50 [1]: 39.2 mg/kg | Ki [2]: 12.4 µM | TI [3]: 1.29 | MES ED50 [4]: 30.36 mg/kg

Cl.NC1(c2ccccc2F)CCCCC1
TD50 [1]: 61.2 mg/kg | Ki [2]: 10.7 µM | TI [3]: 2.67 | MES ED50 [4]: 22.93 mg/kg

CNC1(c2ccccc2)CCCCC1.Cl
TD50 [1]: 1.56 mg/kg | Ki [2]: 0.347 µM | TI [3]: 0.34 | MES ED50 [4]: 4.62 mg/kg

Cc1cccc(C2(N)CCCCC2)c1.Cl
TD50 [1]: 26.2 mg/kg | Ki [2]: 0.592 µM | TI [3]: 1.37 | MES ED50 [4]: 19.11 mg/kg

COc1cccc(C2(N)CCCCC2)c1.Cl
TD50 [1]: 21.4 mg/kg | Ki [2]: 0.563 µM | TI [3]: 1.45 | MES ED50 [4]: 14.78 mg/kg

C[C@H]1CC[C@@](N)(c2ccccc2)CC1.Cl
TD50 [1]: 69.3 mg/kg | Ki [2]: 8.4 µM | TI [3]: 2.05 | MES ED50 [4]: 33.75 mg/kg

Cl.NC1(c2cc3ccccc3c3ccccc23)CCCCC1
TD50 [1]: 20.6 mg/kg | Ki [2]: 27.5 µM | TI [3]: 1.28 | MES ED50 [4]: 16.02 mg/kg

Cl.NC1(c2ccccc2)CCCC1
TD50 [1]: 64.6 mg/kg | Ki [2]: 10.5 µM | TI [3]: 3.49 | MES ED50 [4]: 18.52 mg/kg

C[N+](C)(C)C1(c2ccccc2)CCCCC1.[I-]
TD50 [1]: > 64 mg/kg | Ki [2]: 14.3 µM | MES ED50 [4]: >64 mg/kg

Cl.NC1(c2ccccc2)CCCCC1
TD50 [1]: 16.3 mg/kg | Ki [2]: 0.527 µM | TI [3]: 2.31 | MES ED50 [4]: 7.04 mg/kg

Cl.NC1(c2ccccc2)CCCCCC1
TD50 [1]: 43 mg/kg | Ki [2]: 2.6 µM | TI [3]: 2.18 | MES ED50 [4]: 19.73 mg/kg

Cc1ccc(C2(N)CCCCC2)cc1.Cl
TD50 [1]: > 74 mg/kg | Ki [2]: 7.3 µM | MES ED50 [4]: >74 mg/kg

C[C@H]1CCC[C@](N)(c2ccccc2)C1.Cl
TD50 [1]: 54.8 mg/kg | Ki [2]: 0.502 µM | MES ED50 [4]: 26.38 mg/kg

Cl.NC1(Cc2ccccc2)CCCCC1
TD50 [1]: 67.2 mg/kg | Ki [2]: 16 µM | TI [3]: 1.95 | MES ED50 [4]: 34.52 mg/kg

C[C@@H]1CCC[C@](N)(c2ccccc2)C1.Cl
TD50 [1]: 56.1 mg/kg | Ki [2]: 1.2 µM | TI [3]: 2.69 | MES ED50 [4]: 20.86 mg/kg

c1ccc(C2(N3CCCCC3)CCCCC2)cc1 [PHENCYCLIDINE]
TD50 [1]: 2.9 mg/kg | Ki [2]: 0.06 µM | TI [3]: 0.93 | MES ED50 [4]: 3.1 mg/kg

C[C@H]1CCC[C@@](N)(c2ccccc2)C1.Cl
TD50 [1]: 24.3 mg/kg | Ki [2]: 1.64 µM | TI [3]: 3.04 | MES ED50 [4]: 8.01 mg/kg

Cl.NC1(c2cccc(OCc3ccccc3)c2)CCCCC1
TD50 [1]: 67 mg/kg | Ki [2]: 10.6 µM | TI [3]: 2.28 | MES ED50 [4]: 29.41 mg/kg

C[C@@H]1CCC[C@@](N)(c2ccccc2)C1.Cl
TD50 [1]: 15.9 mg/kg | Ki [2]: 8 µM | TI [3]: 1.98 | MES ED50 [4]: 8.04 mg/kg

Cl.NC1(c2c(F)c(F)c(F)c(F)c2F)CCCCC1
TD50 [1]: 37.9 mg/kg | Ki [2]: 10 µM | TI [3]: 1.21 | MES ED50 [4]: 33.81 mg/kg

Cc1ccccc1C1(N)CCCCC1.Cl
TD50 [1]: 7.19 mg/kg | Ki [2]: 7.8 µM | TI [3]: 1.46 | MES ED50 [4]: 4.93 mg/kg

Cl.NCC1(c2ccccc2)CCCCC1
TD50 [1]: 51.9 mg/kg | Ki [2]: 5.1 µM | TI [3]: 1.87 | MES ED50 [4]: 27.7 mg/kg
